From PubChem
In the library only some 4.2% were active in any assay of this set; here they are far more common.
SUMO Mot1 rescue: blocks SUMOylation pathway, rescuing yeast Mot1-301 growth; S. cerevisiae Mot1-301 growth rescue, ATP luminescence, 38.5C; percent above DMSO median, 100 means doubled; growth rescue, % at 18.8 µM; 320,000 tested, 1% active; AID 2716;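 active means every valid replicate shows activation above 250% relative to neutral control wells; inactive means the rest, any valid replicate at or below 250%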;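 further: OY570 slx delta 5 strain wells were the positive control but not used for scaling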
KCNQ1 act: potentiates or activates the human KCNQ1 potassium channel; B-score at 10 µM; CHO-K1 KCNQ1, thallium flux FluxOR fluorescence; active compounds read high; AID 2648; 310,000 tested, 0.35% active;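 active means fluorescence ratio B-score, a plate-corrected score, at least three library SD, with initial intensity B-score within 5 SD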
Target sequence (P51787 whole entry, looked up): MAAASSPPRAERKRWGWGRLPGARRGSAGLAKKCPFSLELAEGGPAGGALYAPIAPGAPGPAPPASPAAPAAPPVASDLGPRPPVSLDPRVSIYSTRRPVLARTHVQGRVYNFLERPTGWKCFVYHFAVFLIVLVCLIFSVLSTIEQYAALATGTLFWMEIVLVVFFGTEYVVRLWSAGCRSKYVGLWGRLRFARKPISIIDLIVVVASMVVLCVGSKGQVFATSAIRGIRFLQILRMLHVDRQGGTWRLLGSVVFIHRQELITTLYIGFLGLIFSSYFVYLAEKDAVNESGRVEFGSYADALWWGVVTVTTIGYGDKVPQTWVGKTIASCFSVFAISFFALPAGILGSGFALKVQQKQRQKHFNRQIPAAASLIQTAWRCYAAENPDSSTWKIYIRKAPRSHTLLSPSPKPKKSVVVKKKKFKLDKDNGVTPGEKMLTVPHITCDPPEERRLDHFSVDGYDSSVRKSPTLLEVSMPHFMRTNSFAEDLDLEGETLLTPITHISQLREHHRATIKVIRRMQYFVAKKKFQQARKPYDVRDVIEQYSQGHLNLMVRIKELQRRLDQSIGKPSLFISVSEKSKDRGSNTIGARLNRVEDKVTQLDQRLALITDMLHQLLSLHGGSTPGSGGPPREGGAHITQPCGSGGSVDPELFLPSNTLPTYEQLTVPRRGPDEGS
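Schedule – 37 °C overnight plating, 90-min dark dye load, 20-min compound pretreatment · System – stable KCNQ1 CHO-K1 line · Probe or stimulus – thallium- and potassium-containing depolarizing buffer · Measured by – kinetic FluxOR fluorescence, 10 s baseline plus 110 s post-stimulus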
hERG protect: hERG (human) protection from proarrhythmic block. activation (rescue from dofetilide block), less the hit threshold, % at 10 µM. CHO-hERG, FluxOR thallium flux, dofetilide IC70 present. AID 1511. 310,000 tested, 0.51% active. Q12809;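 active means activation above the mean of controls blocked by dofetilide plus 5 SD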;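 further: thallium influx through hERG after potassium depolarization seen as dye fluorescence rise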
AI-2 QS mod: modulates the Vibrio harveyi AI-2 quorum sensing system. Vibrio harveyi JMH597 AI-2 luminescence/OD600 ratio, 9 h; active compounds read low; strain lacks LuxN and CqsS sensors; 0 = neutral-control median. activity change, % at 7.5 µM. 300,000 tested, 0.4% active. AID 2094; in the data active means activity change below about -75%, passing the limit was not always enough; inconclusive means no clear call, values can overlap the other calls;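 further: luminescence divided by OD600 gain over 9 h not by final OD600 alone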
KCNQ1 block: blocks the human KCNQ1 potassium channel | CHO-K1 KCNQ1, FluxOR thallium flux fluorescence; active compounds read high | B-score at 10 µM | 310,000 tested, 1.3% active | AID 2642;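 active means compounds whose thallium flux B-score, printed positive for inhibition, exceeds three library SD while starting fluorescence stays within three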;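 further: channel opened by potassium depolarization with thallium stimulus after 20 min compound exposure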
Cl transport mod: modulators of human KCC2 chloride dependent transport. Q9H2X9. KCC2 cells, thallium flux FluoZin-2 fluorescence. B-score of Tl+ flux slope (higher = more flux/activation; lower = inhibition) at 10 µM. 190,000 tested, 2.2% active;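 active means thallium flux slope and its plate-corrected score both differing from the plate sample mean at a set confidence after two filtering rounds, in either direction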;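 further: slope of fluorescence scaled to starting intensity during 10 to 20 s after thallium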
KCC2 secondary: confirmation of human KCC2 transport modulators; shares compounds with Cl transport mod; HEK293-KCC2, thallium flux, FluoZin2 fluorescence; active compounds read high; normalised thallium flux (F/F0 slope) at 10 µM; 3,700 tested, 15% active; AID 1713;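 active means thallium flux slope above the same plate's solvent-only control mean plus 3 SD; inconclusive means the two replicate wells disagree; inactive means no significant difference from solvent-only control wells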
KCC2 bumet counter: bumetanide-insensitive thallium flux in KCC2 cells with ouabain, counter-screen; shares compounds with Cl transport mod; HEK293-KCC2 + bumetanide/ouabain, thallium flux FluoZin2; active compounds read high; normalized thallium flux at 10 µM; 3,700 tested, 49% active; AID 1714;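 active means thallium entry rate above the same plate's blocked-transporter control wells by more than 3 SD; inconclusive means the two repeat wells disagree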;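 further: raw slope of fluorescence over initial fluorescence between 10 and 20 s after thallium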
KCC2 secondary2: KCC2 (human) modulation, second secondary assay. shares compounds with Cl transport mod. HEK293-KCC2, thallium flux FluoZin2 fluorescence; actives lie on both sides; F/F0 rise rate, 10–20 s post-thallium. normalized thallium flux at 10 µM. 3,700 tested, 23% active. AID 1715;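 active means thallium flux slope more than 3 SD above or below the plate's solvent-only control mean, mostly below; inconclusive means the two repeat wells disagreed; inactive means no significant shift from solvent-only controls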;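 further: raw slope with 0.1% DMSO as baseline and bumetanide as block control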
HEK293 Tl flux: acts in parental HEK cells, KCC2 counter-screen; shares compounds with Cl transport mod; HEK293 parental cells, thallium flux FluoZin2, ouabain; baseline-ratio fluorescence slope, 10–20 s after thallium; thallium flux rate (normalised fluorescence) at 10 µM; 3,700 tested, 46% active;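 active means thallium flux rate significantly above the same plate's solvent-only control wells, beyond their mean plus 3 SD; inconclusive means the two replicate wells gave conflicting results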
KCC2 ouabain: modulates human KCC2 on retest with ouabain | HEK293-KCC2, thallium flux FluoZin2 fluorescence; bidirectional: low = inhibitor, high = activator | 3,700 tested, 48% active | raw Tl+ flux slope (below DMSO = inhibition, above = activation) at 10 µM | AID 1717 | shares compounds with Cl transport mod;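 active means thallium flux slope beyond 3 SD from same-plate DMSO control mean in most replicates, usually higher, sometimes lower; inconclusive means repeat tests gave conflicting results; inactive means no significant difference from controls in most replicates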;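 further: slope of initial-normalized fluorescence between seconds 10 and 20 after thallium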
HEK counter2: acts in parental HEK cells, second KCC2 counter-screen | shares compounds with Cl transport mod | HEK293 parental, thallium flux FluoZin-2 fluorescence slope | thallium flux slope at 10 µM | 3,700 tested, 33% active | AID 1718;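 active means thallium flux slope above the same plate's solvent-control mean plus 3 SD in both duplicate wells; inconclusive means duplicate wells that disagreed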;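 further: run without ouabain in cells lacking the KCC2 cotransporter; slope of fluorescence scaled to its starting value between 10 and 20 s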
Starred values were filed as active, the others as inactive; i = inactive; ? = inconclusive; . = no result shown.

SMILES | SUMO Mot1 rescue | KCNQ1 act | hERG protect | AI-2 QS mod | KCNQ1 block | Cl transport mod | KCC2 secondary | KCC2 bumet counter | KCC2 secondary2 | HEK293 Tl flux | KCC2 ouabain | HEK counter2
O=C(COC(=O)c1ccccc1Br)NCCC1=CCCCC1 | 14.3 | i | -10.5 | 39.4 | i | -0.878 | . | . | . | . | . | .
O=C(c1ccc(N2CCCCCC2)c([N+](=O)[O-])c1)N1CCc2ccccc21 | . | i | -9.2 | 18.3 | i | -6.68* | 0.0155 | ? | 0.0232* | 0.0071 | 0.0118 | 0.00942
COCCNC(=O)COc1ccc(C)cc1C | -8.7 | i | -3.3 | 36.1 | i | -4.42* | 0.00904 | 0.00673 | 0.0299 | 0.00753 | 0.0199 | ?
Cc1ccc(NC(=O)C(C)Sc2nc(=O)cc(N)n2-c2ccccc2)cc1 (configuration not stated) | 691.4 | i | -5.4 | 6.4 | i | . | 0.00837 | 0.00652 | 0.0315 | 0.00399 | 0.0185 | 0.0113
Cc1cccn2c(CNCC3(c4ccccc4)CCCC3)c(C(=O)N3CCOCC3)nc12 | -16.7 | i | -12.0 | 3.5 | i | -0.0732 | . | . | . | . | . | .
Cc1cccc(NC(=O)c2cccc(N3C(=O)C4C5CCC(C5)C4C3=O)c2)c1C (configuration not stated) | -5.1 | i | -11.7 | 10.2 | i | 6.2* | 0.00748 | 0.0046 | 0.0294 | 0.00792 | 0.0192 | 0.0109
O=C(CSc1nnnn1Cc1ccccc1)c1ccc(F)cc1 | -26.3 | i | -4.0 | 25.0 | i | -0.825 | . | . | . | . | . | .
O=C(CSc1nnnn1Cc1ccccc1)c1ccccc1 | -21.0 | i | -6.7 | 18.7 | i | -3.24* | 0.00685 | 0.00561 | 0.0274 | 0.00689 | ? | 0.00901
CCc1cc2cc(C)cc(C)c2[nH]c1=S | . | i | 9.1* | 16.4 | i | 124* | 0.0068 | 0.0244* | 0.114* | 0.111* | 0.0861* | 0.11*
CCN(CC)CCOc1ccc(Br)cc1 | -15.2 | i | -10.6 | 15.7 | i | -0.525 | . | . | . | . | . | .
CCOc1cc(C(=S)N2CCCC2)ccc1OC | 136.0 | i | -5.3 | 12.6 | i | . | . | . | . | . | . | .
CCc1nnc(NC(=O)C2CCCN(S(=O)(=O)c3ccccc3)C2)s1 (configuration not stated) | 3.0 | i | -4.6 | 23.3 | i | . | ? | 0.00543 | 0.0298 | 0.00713 | 0.0192 | 0.0103
O=C(CSc1ccc(-c2ccccc2)nn1)c1ccccc1 | 62.9 | i | -6.3 | -16.4 | i | -4.08* | 0.00534 | ? | 0.0215* | 0.00856 | ? | 0.0113
Cc1cccc(NC(=S)N/N=C/c2cccc(O)c2)c1C | -12.1 | i | -12.7 | -9.5 | i | 0.981 | . | . | . | . | . | .
COc1ccc(CCNC(=S)NC(=O)c2cccc(Cl)c2)cc1OC | 6.6 | i | -7.4 | 3.1 | i | 4.5* | 0.01 | 0.0317* | 0.0318 | 0.0118* | 0.0257 | ?
C/C(=N\NC(=O)Cc1ccccc1)c1ccc(Br)s1 | -1.3 | i | -4.9 | 15.7 | i | . | . | . | . | . | . | .
CC(C)c1ccc(OCC(=O)NNC(=O)c2cnccn2)cc1 | -38.1 | i | -6.8 | -82.9* | i | 5.71* | 0.00764 | 0.0109* | 0.0333 | 0.0118* | 0.0241* | 0.0154*
CC(=O)c1sc(-c2ccccc2)cc1NS(=O)(=O)c1ccccc1 | -17.6 | i | -2.3 | -13.3 | i | 1.57 | . | . | . | . | . | .
FC(F)(F)c1ccccc1NC(=S)N/N=C1\CC2CC=CC12 (configuration not stated) | . | . | . | . | . | 13.3* | ? | 0.037* | 0.0398* | 0.0204* | 0.0287* | 0.0229*
Cc1ccc(NC(=O)c2ccc(OC(=O)COc3ccc(Cl)cc3C)cc2)cc1 | 5.2 | i | -3.7 | 5.3 | i | 0.463 | . | . | . | . | . | .
CCC1CCc2[nH]nc(C(=O)O)c2C1 (configuration not stated) | 15.7 | i | 1.0 | 36.4 | i | 4.28* | 0.00984 | 0.00696 | 0.0295 | 0.00664 | 0.021 | 0.00978
CC1Cc2ccccc2N1C(=O)COC(=O)c1cccnc1Cl (configuration not stated) | 8.0 | i | -10.9 | 16.7 | i | -4.01* | 0.00711 | 0.00609 | 0.0275 | 0.0064 | ? | ?
CCN(CC)CCN1C(=O)c2oc3ccccc3c(=O)c2C1c1ccccc1 (configuration not stated) | -7.5 | i | -12.4 | 37.3 | i | . | . | . | . | . | . | .
Cc1cc(C)nc(Sc2nc(C)nc3c2oc2ccccc23)n1 | -15.0 | . | . | 39.4 | . | . | 0.018 | 0.00443 | 0.0268 | 0.00742 | 0.0158 | 0.0103
CC(C)(C)NC(=O)C(c1ccncc1)N(Cc1ccco1)C(=O)c1ccc(-c2ccccc2)[nH]1 (configuration not stated) | -6.5 | i | 3.6 | 3.3 | i | -4.99* | 0.00575 | 0.00516 | 0.0239* | 0.00761 | ? | 0.0109
SMILES | SUMO Mot1 rescue | KCNQ1 act | hERG protect | AI-2 QS mod | KCNQ1 block | Cl transport mod | KCC2 secondary | KCC2 bumet counter | KCC2 secondary2 | HEK293 Tl flux | KCC2 ouabain | HEK counter2
O=C(CSc1ccccc1)N(c1ccc(Br)cc1)c1nccs1 | -6.7 | i | -7.8 | 14.2 | i | -1.38 | . | . | . | . | . | .
COCCn1nnnc1C(CC(C)C)N1CCN(C(=O)c2ccco2)CC1 (configuration not stated) | . | i | -2.5 | 23.9 | i | 7.5* | 0.00643 | 0.00459 | 0.0319 | 0.00851 | 0.0193 | 0.0099
Nn1c(COc2ccc(Cl)cc2)n[nH]c1=S | 12.1 | i | -1.4 | 24.5 | i | -3.34* | 0.00966 | 0.00719 | ? | 0.00759 | 0.0347* | 0.00986
COc1ccc(C2c3sc(=O)[nH]c3SC3C(=O)N(c4ccccc4)C(=O)C32)cc1 (configuration not stated) | 144.6 | i | -8.6 | -14.0 | i | -5.92* | 0.00546 | 0.00869* | 0.0221* | 0.00971* | 0.0111* | 0.0108
Cc1nc(SCc2ccccc2)c([N+](=O)[O-])[nH]1 | 7.2 | i | -8.4 | 12.7 | i | -5.2* | 0.00895 | 0.00613 | 0.0271* | 0.00385 | 0.0139* | 0.0112
S=c1[nH]nc(-c2ccc(Br)cc2)n1Cc1ccccc1 | 12.8 | i | -5.0 | 13.5 | i | 23.7* | 0.0109 | 0.0267* | 0.0349 | 0.0255* | 0.0289* | ?
